Series [1] has as its target T1, Protein cereblon/Androgen receptor (Homo sapiens, UniProt P10275+Q96SW2). Description: Protac activity at CRBN/AR in human LNCaP cells assessed as AR degradation at 10 uM by Western blotting analysis relative to control. The format is cell-based. In outline: (§1)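 LNCaP (IMDM) or 22RV1 (RPMI 1640) cells with 10% FBS at 37 °C, 5% CO2, treated with DMSO vehicle as control. Cells lysed in RIPA buffer (50 mM Tris-HCl pH 7.5, 150 mM NaCl, 1% Triton X-100, 0.1% SDS, 0.5% deoxycholate, protease inhibitors). Protein quantified by Bradford assay. Immunoblotted for AR with tubulin as loading control, HRP chemiluminescence detection.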

Series [2] has as its target T1, Protein cereblon/Androgen receptor. Description: Protac activity at CRBN/AR in human LNCaP cells assessed as AR degradation at 1 uM by Western blotting analysis relative to control. The format is cell-based. An outline of the steps: as §1
Series [3] deals with LNCaP. Put plainly: Antiproliferative activity against human LNCaP cells assessed as reduction in cell viability after 6 days by CellTiter-Glo assay. It is filed as functional. The conditions noted are these: 144 h, time 6 day. In outline:
(§2)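 LNCaP seeded at 1.5 × 10³ and VCaP at 4 × 10³ cells per well in 96-well plates. Cells grown in IMDM with 10% FBS and antibiotic-antimycotic at 37 °C, 5% CO2, with DMSO as vehicle. IC50 from nonlinear regression of log(inhibitor) versus response.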
On the technique in general: ATP-based viability assays read luminescence as a measure of living cells.

The test system of series [4] is VCaP. Put plainly: Antiproliferative activity against human VCaP cells assessed as reduction in cell viability after 6 days by CellTiter-Glo assay. It is filed as functional. To be noted: 144 h, time 6 day. In outline: as §2
Series [5] has as its target T1, Protein cereblon/Androgen receptor. Description: Protac activity at CRBN/AR in human LNCaP cells assessed as AR degradation at 0.1 uM by western blotting analysis relative to control. The format is cell-based. In outline:
as §1
A general note: In western blotting, separated proteins are transferred to a membrane and probed.

Series [6] is described as follows: Metabolic stability in mouse liver microsomes assessed as compound remaining at 1 uM after 30 mins in presence of NADPH-regenerating system. The format is ADME, Microsome. The conditions noted are these: read-out: Stabilty. An outline of the steps:
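Mouse liver microsomes at 0.5 mg protein/mL in 100 mM PBS, pH 7.4. Reaction started with NADPH-regenerating solution (1.3 mM NADP+, 3.3 mM glucose-6-phosphate, 0.4 U/mL G6PDH, 3.3 mM MgCl2). Incubated 30 min at 37 °C, stopped with ice-cold acetonitrile, centrifuged. Percent remaining reported as mean ± SD, n = 3.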

T1 sequence (P10275 whole entry, looked up): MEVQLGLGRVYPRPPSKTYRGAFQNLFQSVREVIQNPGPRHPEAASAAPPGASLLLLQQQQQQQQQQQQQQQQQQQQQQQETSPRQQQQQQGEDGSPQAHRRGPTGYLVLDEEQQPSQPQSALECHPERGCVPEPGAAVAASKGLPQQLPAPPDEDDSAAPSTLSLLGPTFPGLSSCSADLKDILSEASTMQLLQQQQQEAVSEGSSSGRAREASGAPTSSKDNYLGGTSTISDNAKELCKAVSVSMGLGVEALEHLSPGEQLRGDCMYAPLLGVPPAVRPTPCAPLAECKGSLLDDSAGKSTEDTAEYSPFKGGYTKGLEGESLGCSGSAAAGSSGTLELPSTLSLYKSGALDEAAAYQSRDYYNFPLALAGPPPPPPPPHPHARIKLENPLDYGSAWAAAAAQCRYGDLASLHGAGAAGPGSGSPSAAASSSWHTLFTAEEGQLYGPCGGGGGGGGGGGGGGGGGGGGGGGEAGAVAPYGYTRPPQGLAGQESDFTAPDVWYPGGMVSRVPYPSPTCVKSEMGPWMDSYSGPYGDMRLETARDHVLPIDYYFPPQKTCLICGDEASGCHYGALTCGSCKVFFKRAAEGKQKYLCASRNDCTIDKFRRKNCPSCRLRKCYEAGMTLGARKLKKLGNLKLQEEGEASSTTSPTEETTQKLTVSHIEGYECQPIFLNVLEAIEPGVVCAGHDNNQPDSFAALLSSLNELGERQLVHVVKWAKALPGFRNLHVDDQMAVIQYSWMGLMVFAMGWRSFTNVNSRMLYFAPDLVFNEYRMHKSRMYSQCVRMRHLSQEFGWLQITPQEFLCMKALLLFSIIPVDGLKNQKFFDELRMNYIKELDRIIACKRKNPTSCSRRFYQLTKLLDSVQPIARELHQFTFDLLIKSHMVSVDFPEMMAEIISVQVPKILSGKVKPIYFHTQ
T1 sequence (Q96SW2 whole entry, looked up): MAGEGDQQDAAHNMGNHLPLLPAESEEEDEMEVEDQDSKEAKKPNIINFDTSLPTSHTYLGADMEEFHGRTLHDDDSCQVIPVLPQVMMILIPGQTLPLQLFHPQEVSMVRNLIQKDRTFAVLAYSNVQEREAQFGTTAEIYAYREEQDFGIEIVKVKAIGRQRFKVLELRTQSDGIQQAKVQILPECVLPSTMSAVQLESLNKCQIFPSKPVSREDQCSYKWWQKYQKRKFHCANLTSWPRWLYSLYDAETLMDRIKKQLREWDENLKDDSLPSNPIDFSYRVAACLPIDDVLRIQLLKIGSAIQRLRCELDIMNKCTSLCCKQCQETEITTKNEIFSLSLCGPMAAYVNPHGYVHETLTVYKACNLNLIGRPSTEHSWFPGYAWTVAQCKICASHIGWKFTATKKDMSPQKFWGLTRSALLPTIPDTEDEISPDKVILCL

For orientation: CC50 means the concentration that lowers cell viability or growth by half. Turning to `CC1(C)[C@H](NC(=O)c2ccc(N3CCN(C4CC5(CCN(c6ccc7nnn(C8CCC(=O)NC8=O)c(=O)c7c6)CC5)C4)CC3)cc2)C(C)(C)[C@H]1Oc1ccc(C#N)c(Cl)c1` (some centres undefined), the Activity in series [1] was found to be 81%; in series [2] it was 95%; in series [5], 15%. Also, the CC50 in series [3] came to 0.214 µM; in series [4], 0.113 µM.

For the molecule `CC1(C)[C@H](NC(=O)c2ccc(N3CCN(CC4CCN(c5ccc6nnn(C7CCC(=O)NC7=O)c(=O)c6c5)CC4)CC3)cc2)C(C)(C)[C@H]1Oc1ccc(C#N)c(Cl)c1` (some centres undefined), the Activity in series [1] amounted to 95%; in series [2], 91%; in series [5], 79%. The CC50 in series [3] was 0.259 µM; in series [4] it was 0.081 µM. The remaining at 0.5 h, 1 µM in series [6] came to 71.7%.

Turning to `CC1(C)[C@H](NC(=O)c2ccc(N3CCN(CCC4CCN(C(=O)CNc5ccc6nnn(C7CCC(=O)NC7=O)c(=O)c6c5)CC4)CC3)cc2)C(C)(C)[C@H]1Oc1ccc(C#N)c(Cl)c1` (some centres undefined), the Activity in series [1] was determined as 83%; in series [2], 87%; in series [5], 7%. For the same molecule, the CC50 in series [3] is 1.09 µM; in series [4], 0.107 µM. For the same molecule, the remaining at 0.5 h, 1 µM in series [6] was found to be 0.56%.

On to `CC1(C)[C@H](NC(=O)c2ccc(N3CCN(CCC4CCN(C(=O)C5CCN(c6ccc7nnn(C8CCC(=O)NC8=O)c(=O)c7c6)CC5)CC4)CC3)cc2)C(C)(C)[C@H]1Oc1ccc(C#N)c(Cl)c1` (some centres undefined), for which the Activity in series [1] amounted to 99%; in series [2] it was 93%; in series [5], 77%. For the same molecule, the CC50 in series [3] is 0.316 µM; in series [4] it was 0.052 µM. Moreover, in series [6], the remaining at 0.5 h, 1 µM came to 93.7%.

On to `CC1(C)[C@H](NC(=O)c2ccc(N3CCN(CC4CCN(c5ccc6c(=O)n(C7CCC(=O)NC7=O)nnc6c5)CC4)CC3)cc2)C(C)(C)[C@H]1Oc1ccc(C#N)c(Cl)c1` (some centres undefined), for which the Activity in series [1] stood at 83%; in series [2] it was 60%; in series [5] it was 28%.

As to `CC1(C)[C@H](NC(=O)c2ccc(N3CCN(CCOC4CCN(C(=O)C5CCN(c6ccc7nnn(C8CCC(=O)NC8=O)c(=O)c7c6)CC5)CC4)CC3)cc2)C(C)(C)[C@H]1Oc1ccc(C#N)c(Cl)c1` (some centres undefined), the Activity is 98% in series [1], 92% in series [2] and 72% in series [5]. For the same molecule, the CC50 in series [3] came to 0.847 µM; in series [4], 0.08 µM. In series [6], the remaining at 0.5 h, 1 µM was determined as 78.4%.

Regarding `CC1(C)[C@H](NC(=O)c2ccc(N3CCN(CCC4CCN(C(=O)C5CN(c6ccc7nnn(C8CCC(=O)NC8=O)c(=O)c7c6)C5)CC4)CC3)cc2)C(C)(C)[C@H]1Oc1ccc(C#N)c(Cl)c1` (some centres undefined), the Activity in series [1] turned out to be 96%; in series [2], 84%; in series [5], 74%. For the same molecule, the CC50 in series [3] was 0.538 µM; in series [4], 0.037 µM. Also, in series [6], the remaining at 0.5 h, 1 µM was 92.9%.

Consider `CC1(C)[C@H](NC(=O)c2ccc(N3CCN(CC4CCN(C(=O)C5CCN(c6ccc7nnn(C8CCC(=O)NC8=O)c(=O)c7c6)CC5)CC4)CC3)cc2)C(C)(C)[C@H]1Oc1ccc(C#N)c(Cl)c1` (some centres undefined), for which the Activity was found to be 94% in series [1], 89% in series [2] and 90% in series [5]. Also, the CC50 in series [3] was 0.108 µM; in series [4] it was 0.045 µM. In series [6], the remaining at 0.5 h, 1 µM worked out at 74.3%.

`CC1(C)[C@H](NC(=O)c2ccc(N3CCN(CC4CCN(C(=O)COc5ccc6nnn(C7CCC(=O)NC7=O)c(=O)c6c5)CC4)CC3)cc2)C(C)(C)[C@H]1Oc1ccc(C#N)c(Cl)c1` (some centres undefined): the Activity in series [1] came out at 51%; in series [2], 40%; in series [5] it was 89%. Besides, the CC50 in series [3] was 0.804 µM.

On to `CC1(C)[C@H](NC(=O)c2ccc(N3CCN(CC4CCN(c5cccc6nnn(C7CCC(=O)NC7=O)c(=O)c56)CC4)CC3)cc2)C(C)(C)[C@H]1Oc1ccc(C#N)c(Cl)c1` (some centres undefined), for which the Activity in series [1] came to 78%; in series [2], 77%; in series [5], 15%. Also, the CC50 in series [3] turned out to be 0.613 µM.

Take `CC1(C)[C@H](NC(=O)c2ccc(N3CCN(CCC4CCN(C(=O)COc5ccc6nnn(C7CCC(=O)NC7=O)c(=O)c6c5)CC4)CC3)cc2)C(C)(C)[C@H]1Oc1ccc(C#N)c(Cl)c1` (some centres undefined): the Activity in series [1] turned out to be 82%; in series [2], 50%; in series [5], 0%. The values for the CC50 in series [3] and in series [4] were 3.18 µM and 0.046 µM, respectively. Besides, the remaining at 0.5 h, 1 µM in series [6] came to 2.98%.

`CC1(C)[C@H](NC(=O)c2ccc(N3CCN(CCOC4CCN(C(=O)CNc5ccc6nnn(C7CCC(=O)NC7=O)c(=O)c6c5)CC4)CC3)cc2)C(C)(C)[C@H]1Oc1ccc(C#N)c(Cl)c1` (some centres undefined): the Activity in series [1] stood at 88%; in series [2], 95%; in series [5], 77%. The CC50 was 0.852 µM in series [3] and 0.057 µM in series [4]. In series [6], the remaining at 0.5 h, 1 µM amounted to 31.2%.

Regarding `CC1(C)[C@H](NC(=O)c2ccc(N3CCN(CC4CCN(C(=O)CNc5ccc6nnn(C7CCC(=O)NC7=O)c(=O)c6c5)CC4)CC3)cc2)C(C)(C)[C@H]1Oc1ccc(C#N)c(Cl)c1` (some centres undefined), the Activity was 35% in series [1], 89% in series [2] and 70% in series [5]. The CC50 in series [3] stood at 0.117 µM; in series [4], 3.82 µM.

Consider `CC1(C)[C@H](NC(=O)c2ccc(N3CCN(CCOC4CCN(C(=O)COc5ccc6nnn(C7CCC(=O)NC7=O)c(=O)c6c5)CC4)CC3)cc2)C(C)(C)[C@H]1Oc1ccc(C#N)c(Cl)c1` (some centres undefined), for which the values for the Activity in series [1], in series [2] and in series [5] were 94%, 98% and 86%, respectively. Besides, the CC50 in series [3] was 1.3 µM; in series [4] it was 0.141 µM.

Regarding `O=C1CC2(CCCC2)CC(=O)N1CCCCN1CCN(c2ncccn2)CC1` [BUSPIRONE], in series [6], the remaining at 0.5 h, 1 µM stood at 0.03%.

In the case of `CC1(C)[C@H](NC(=O)c2ccc(N3CCN(CCC4CCN(c5ccc6nnn(C7CCC(=O)NC7=O)c(=O)c6c5)CC4)CC3)cc2)C(C)(C)[C@H]1Oc1ccc(C#N)c(Cl)c1` (some centres undefined), the figures for the Activity in series [2] and in series [5] were 94% and 51%, respectively. The values for the 50% cytotoxic concentration (CC50) in series [3] and in series [4] were 0.449 µM and 0.12 µM, respectively. Moreover, the remaining at 0.5 h, 1 µM in series [6] is 86.7%.

As to `CC1(C)[C@H](NC(=O)c2ccc(N3CCN(C4CC5(CCN(C(=O)C6CN(c7ccc8nnn(C9CCC(=O)NC9=O)c(=O)c8c7)C6)CC5)C4)CC3)cc2)C(C)(C)[C@H]1Oc1ccc(C#N)c(Cl)c1` (some centres undefined), the Activity in series [1] is 0%; in series [2], 79%; in series [5], 0%. Further, the values for the CC50 in series [3] and in series [4] were 0.312 µM and 0.135 µM, respectively.

For `CC1(C)[C@H](NC(=O)c2ccc(N3CCN(C4CC5(CCN(c6cccc7nnn(C8CCC(=O)NC8=O)c(=O)c67)CC5)C4)CC3)cc2)C(C)(C)[C@H]1Oc1ccc(C#N)c(Cl)c1` (some centres undefined), the Activity was determined as 71% in series [1], 26% in series [2] and 0% in series [5]. Further, the CC50 in series [3] was found to be 13.4 µM.

Consider `CC1(C)[C@H](NC(=O)c2ccc(N3CCN(CCC4CCN(c5cccc6nnn(C7CCC(=O)NC7=O)c(=O)c56)CC4)CC3)cc2)C(C)(C)[C@H]1Oc1ccc(C#N)c(Cl)c1` (some centres undefined), for which the Activity was determined as 90% in series [1], 31% in series [2] and 0% in series [5]. In addition, the CC50 in series [3] is over 10 µM; in series [4], 1.58 µM.

(Values after ChEMBL document CHEMBL4706590, “Design and characterization of cereblon-mediated androgen receptor proteolysis-targeting chimeras” (Eur J Med Chem, 2020).)
